# Experimental data pooled from the literature.
# Compare with care: the assays were run in different laboratories.
# Target: Megakaryocyte-associated tyrosine-protein kinase (MATK, Homo sapiens, UniProt P42679)
# Residues used in one study (P42679 1-507): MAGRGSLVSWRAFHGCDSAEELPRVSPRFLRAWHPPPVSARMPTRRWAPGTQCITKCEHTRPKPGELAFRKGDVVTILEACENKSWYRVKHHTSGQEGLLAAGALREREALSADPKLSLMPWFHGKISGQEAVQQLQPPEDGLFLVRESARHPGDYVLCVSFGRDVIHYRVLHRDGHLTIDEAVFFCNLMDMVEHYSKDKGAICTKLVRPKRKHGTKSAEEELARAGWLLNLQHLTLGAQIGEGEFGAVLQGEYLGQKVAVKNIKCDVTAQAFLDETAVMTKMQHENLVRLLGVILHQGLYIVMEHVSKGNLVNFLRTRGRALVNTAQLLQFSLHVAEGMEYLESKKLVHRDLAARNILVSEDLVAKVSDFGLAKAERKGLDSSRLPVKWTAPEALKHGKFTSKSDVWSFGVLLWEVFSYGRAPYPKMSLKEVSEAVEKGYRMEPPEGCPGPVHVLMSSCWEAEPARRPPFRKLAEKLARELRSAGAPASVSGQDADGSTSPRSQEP
Structure (SMILES),assay,setting,measurement,value
Nc1ncc(-c2nc(N3CCOCC3)nc(N3CCOCC3)n2)c(C(F)F)n1,"binding, competition with immobilised ligand",10 µM,remaining binding,100%
COc1cc(Nc2ncc(F)c(Nc3ccc4c(n3)NC(=O)C(C)(C)O4)n2)cc(OC)c1OC,"binding, competition with immobilised ligand",10 µM,inhibition,70%
Cn1cncc1[C@](O)(COc1ccc(C#N)cc1-c1ccc(OC(F)(F)F)cc1)c1ccc(C#N)cc1,"cell-free assay, competition with immobilised ligand",1 µM,remaining binding,98%
O=c1[nH]c2ccccc2n1C1CCN(Cc2ccc(-c3[nH]c4cc5ncnc5cc4nc3-c3ccccc3)cc2)CC1,cell-free assay,0.5 µM,remaining signal,102%
Cc1nn(C)cc1-c1nc2c(N3CCN(Cc4ccc(Cl)cc4)CC3)c(Cl)cnc2[nH]1,"binding, competition with immobilised ligand",1 µM,remaining binding,82%
Cn1cc(-c2cccc(N3CCc4c(sc5c4CC(C)(C)C5)C3=O)c2CO)cc(Nc2ccncn2)c1=O,"enzyme activity, inhibitor",1 µM,inhibition,4%
CC(C)(C)c1cc(C=C(C#N)C#N)cc(Br)c1O,"enzyme activity, inhibitor",0.5 µM,remaining activity,102%
Cn1cc(-c2cc(F)cc(N3CCn4c(cc5c4CCCC5)C3=O)c2CO)cc(Nc2ccc(N3CCN(C4COC4)CC3)cn2)c1=O,"enzyme activity, inhibitor",0.1 µM,inhibition,9%
COc1ncccc1-c1cnn2ccc(N3CCN(C(=O)OC(C)C)CC3)nc12,"binding, competition with immobilised ligand",1 µM,remaining binding,46%
